Assay results published in article PMC2199097 (The Journal of Experimental Medicine, 1997).

Test system: CXCR4
Assay: Ca2+ mobilization assay in SupT1 cells
Format: cell-based, human
Settings: SupT1 cells expressing CXCR4, Fura-2, 500 ng/ml SDF-1α, without ALX40-4C
In short: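 SupT1 cells were loaded with 2.5 μM Fura-2/AM for 1 h at 37°C in the dark, allowed to efflux 15 min in PBS, then resuspended at 2 × 10⁶ cells/ml in Dulbecco's PBS with calcium and magnesium. Test compound (10–50 μM) was added, and SDF-1α (500 ng/ml) followed ∼90 s later. The Ca²⁺ signal was read on a luminescence spectrometer.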

“SDF-1α: the chemokine stromal-derived factor (SDF)-1α (Peprotech)” was tested. Which “Ca2+ mobilization response to SDF-1α” value did it give?
The value was “normally respond to SDF-1α”.
